Measurements: ChEMBL document CHEMBL3244177, “Synthesis and prostaglandin-like activity of 2-(trans-3-hydroxy-1-octenyl)-3-indoleheptanoic acid” (J Med Chem, 1978)
Active and inactive are the calls of the source. The rule behind the calls is not given here.

Columns and labels:
Format in all cases: tissue-based
[1] = species: Rattus norvegicus; assay: Effect on Prostaglandin receptor-induced contraction in rat stomach fundus strip assessed as intrinsic activity at 1.6 ug by kymography relative to PGE1
How it was run: (§1)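 Rat fundus strips in Krebs, dosed once tone was constant. Final bath concentrations were 2.70–13.5 × 10^-7 mol/L for the compound and 0.70–14.0 × 10^-9 mol/L for PGE1 standards, from ethanol stocks. Auxotonic kymograph recording, 10-min cycle, 90 s contact. PGE1-like activity was bracketed between two PGE1 standard doses, mean of five observations per concentration.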

[2] = species: Rattus norvegicus; assay: Induction of Prostaglandin receptor-induced adenylate cyclase activation in rat liver homogenate assessed as increase in cAMP level at 6.7 to 13.4 x 10^-3 M after 10 mins relative to control
How it was run: (§2)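 Rat liver homogenate adenylate cyclase, 10 min at 37 °C in Tris-HCl 0.1 mol/L pH 8.0 with ATP 4 × 10^-3, MgSO4 15 × 10^-3, GTP 5 × 10^-4, EGTA 1 × 10^-4 and theophylline 5 × 10^-3 mol/L. Stopped by 2 min boiling, then frozen, thawed and centrifuged. cAMP in the supernatant measured by the Brown method, saline blanks, four replicates.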

[3] = species: Rattus norvegicus; assay: Inhibition of Prostaglandin receptor-induced adenylate cyclase activation in rat liver homogenate assessed as cAMP level at 6.7 to 13.4 x 10^-3 M after 10 mins relative to control
[4] = species: Cavia porcellus; assay: Effect on Prostaglandin receptor-induced contraction in guinea pig ileum assessed as intrinsic activity at 0.8 ug by kymography relative to PGE1
How it was run: (§3)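 Guinea-pig terminal ileum in a 3-mL oxygenated Tyrode bath at 30 °C with cyproheptadine 3 × 10^-9 mol/L. Dosed at 5-min intervals, 30 s contact, isotonic lever on a smoked drum. Final concentrations were 3.6–17.9 × 10^-7 mol/L for the compound and 0.94–18.8 × 10^-9 mol/L for PGE1 standards. Activity bracketed between two PGE1 doses, mean of five observations.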

[5] = Competitive inhibition of Prostaglandin receptor in rat stomach fundus strip assessed as inhibition of PGE1-induced contraction by kymography
How it was run: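 Rat stomach fundus strip contractions to PGE1 11.3 × 10^-9 mol/L compared with and without analogue at 2.15–21.5 × 10^-6 mol/L. Stock in ethanol, diluted in Krebs. Kymograph with auxotonic lever, load 1 g baseline and 3 g maximal, 10-min dose cycle, 90 s contact. Approximate IC50 taken from the inhibition concentration-response curve in four preparations.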

[6] = species: Rattus norvegicus; assay: Effect on Prostaglandin receptor-induced contraction in rat stomach fundus strip assessed as intrinsic activity at 2.0 ug by kymography relative to PGE1; how it was run: as §1
[7] = species: Cavia porcellus; assay: Effect on Prostaglandin receptor-induced contraction in guinea pig ileum assessed as intrinsic activity at 0.4 ug by kymography relative to PGE1; how it was run: as §3
[8] = species: Cavia porcellus; assay: Effect on Prostaglandin receptor-induced contraction in guinea pig ileum assessed as intrinsic activity at 2.0 ug by kymography relative to PGE1; how it was run: as §3
[9] = species: Rattus norvegicus; assay: Effect on Prostaglandin receptor-induced contraction in rat stomach fundus strip assessed as intrinsic activity at 0.4 ug by kymography relative to PGE1; how it was run: as §1
[10] = species: Rattus norvegicus; assay: Induction of Prostaglandin receptor-induced adenylate cyclase activation in rat liver homogenate assessed as increase in cAMP level at equimolar dose of 2.8 x 10^-5 mol/L PGE1 after 10 mins relative to control; how it was run: as §2
[11] = species: Cavia porcellus; assay: Effect on Prostaglandin receptor-induced contraction in guinea pig ileum assessed as intrinsic activity at 1.6 ug by kymography relative to PGE1; how it was run: as §3
[12] = species: Rattus norvegicus; assay: Effect on Prostaglandin receptor-induced contraction in rat stomach fundus strip assessed as intrinsic activity at 0.8 ug by kymography relative to PGE1; how it was run: as §1

Intrinsic activity [1]: 0.00056
Activity [2]: Active
inhibition [3]: 40%
IC50 [5]: 11.8 µM
Intrinsic activity [6]: 0.00055
Intrinsic activity [9]: 0.00075
Activity [10]: inactive
Intrinsic activity [12]: 0.00075
SMILES: CCCCCC(O)/C=C/c1[nH]c2ccccc2c1CCCCCCC(=O)O (configuration not stated)
Intrinsic activity [4]: 0.0029
Intrinsic activity [7]: 0.004
Intrinsic activity [8]: 0.0057
Intrinsic activity [11]: 0.0014
